Results as given in ChEMBL document CHEMBL3351994, “Synthesis and biological evaluation of novel millepachine derivatives as a new class of tubulin polymerization inhibitors” (J Med Chem, 2014).
pIC50: −log10 of the molar value.

Experiments:
[1] = Antiproliferative activity against human HCT15 cells assessed as inhibition of cell proliferation after 48 hrs by MTT assay; assay type: functional, cell-based; conditions: HCT-15, 48 h
How it was run: (§1)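 Cells grown at 37 °C in humidified 5% CO2. K562, C26 and HCT lines in RPMI-1640; other lines in DMEM; both media with 10% FBS, penicillin and streptomycin. 1000 cells/well seeded, incubated overnight, then compound at various doses for 48 h. MTT added for 4 h, formazan dissolved in DMSO, absorbance read at 590 nm. IC50 from dose–response curves, mean ± SEM of at least three independent experiments.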

Rattus norvegicus [2] = assay: Volume of distribution at steady state in rat at 9 mg/kg, po; assay type: ADME, organism-based; design: dose 9 mg/kg, route oral; conditions: in vivo
[3] = Antiproliferative activity against human DLD1 cells assessed as inhibition of cell proliferation after 48 hrs by MTT assay; assay type: functional, cell-based; conditions: DLD-1, 48 h; how it was run: as §1
MCF7 = assay: Resistance index, ratio of IC50 for adriamycin resistant human MCF7 cells to IC50 for parental human MCF7 cells; assay type: functional
HepG2 [4] = assay: Induction of apoptosis in human HepG2 cells assessed as necrotic cells at 100 nM after 48 hrs by annexin-V-FITC and propidium iodide staining based flow cytometry (reference value: 2.16%); assay type: functional
How it was run: (§2)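 HepG2 cells treated with 50, 100 or 200 nM compound or DMSO vehicle for 24 or 48 h at 37 °C. Labeled with annexin-V-FITC and PI and analyzed by flow cytometry. Cells classified as early apoptotic (annexin-V+/PI−), late apoptotic (annexin-V+/PI+) or necrotic (annexin-V−/PI+).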

HepG2 [5] = assay: Induction of cell cycle arrest in human HepG2 cells assessed as accumulation at G2/M phase phase at 200 nM after 24 hrs by propidium iodide staining based flow cytometry (reference value: 11.2%); assay type: functional
HepG2 [6] = assay: Induction of apoptosis in human HepG2 cells assessed as viable cells at 100 nM after 24 hrs by annexin-V-FITC and propidium iodide staining based flow cytometry (reference value: 93.2%); assay type: functional; conditions: HepG2, 24 h, read-out: Activity
Rattus norvegicus [7] = assay: Systemic clearance in rat at 9 mg/kg, po; assay type: ADME, organism-based; design: dose 9 mg/kg, route oral; conditions: in vivo
Rattus norvegicus [8] = assay: Systemic clearance in rat at 2.25 mg/kg, iv; assay type: ADME, organism-based; design: dose 2.25 mg/kg, route intravenous; conditions: in vivo
[9] = Antiproliferative activity against human A2780S cells assessed as inhibition of cell proliferation after 48 hrs by MTT assay; assay type: functional, cell-based; conditions: A2780, 48 h
How it was run: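 Cells grown in DMEM with 10% FBS, penicillin/streptomycin at 37 °C, 5% CO2. 1000 cells/well seeded, incubated overnight, then exposed to various doses for 48 h. MTT added for 4 h, formazan dissolved in DMSO, absorbance read at 590 nm. IC50 = concentration inhibiting proliferation by 50%, mean ± SEM of dose–response curves from at least three independent experiments.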

HepG2 [10] = assay: Induction of apoptosis in human HepG2 cells assessed as viable cells at 200 nM after 48 hrs by annexin-V-FITC and propidium iodide staining based flow cytometry (reference value: 93.2%); assay type: functional; conditions: HepG2, 48 h, read-out: Activity
HepG2 [11] = assay: Induction of apoptosis in human HepG2 cells assessed as late apoptotic cells at 50 nM after 48 hrs by annexin-V-FITC and propidium iodide staining based flow cytometry (reference value: 1.03%); assay type: functional; how it was run: as §2
[12] = Antiproliferative activity against adriamycin resistant human MCF7/ADR cells assessed as inhibition of cell proliferation after 48 hrs by MTT assay; assay type: functional, cell-based; conditions: NCI/ADR-RES; how it was run: as §1
[13] = Antiproliferative activity against mouse C26 cells assessed as inhibition of cell proliferation after 48 hrs by MTT assay; assay type: functional, cell-based; conditions: C26, 48 h; how it was run: as §1
[14] = Antiproliferative activity against human ES2 cells assessed as inhibition of cell proliferation after 48 hrs by MTT assay; assay type: functional, cell-based; conditions: ES-2, 48 h
HepG2 [15] = assay: Induction of cell cycle arrest in human HepG2 cells assessed as accumulation at G0/G1 phase at 200 nM after 24 hrs by propidium iodide staining based flow cytometry (reference value: 58.2%); assay type: functional
HepG2 [16] = assay: Induction of apoptosis in human HepG2 cells assessed as late apoptotic cells at 200 nM after 48 hrs by annexin-V-FITC and propidium iodide staining based flow cytometry (reference value: 1.03%); assay type: functional; how it was run: as §2
HepG2 [17] = assay: Induction of apoptosis in human HepG2 cells assessed as late apoptotic cells at 50 nM after 24 hrs by annexin-V-FITC and propidium iodide staining based flow cytometry (reference value: 1.03%); assay type: functional; how it was run: as §2
HepG2 [18] = assay: Induction of apoptosis in human HepG2 cells assessed as necrotic cells at 200 nM after 24 hrs by annexin-V-FITC and propidium iodide staining based flow cytometry (reference value: 2.16%); assay type: functional; how it was run: as §2
[19] = Antiproliferative activity against human HCT8 cells assessed as inhibition of cell proliferation after 48 hrs by MTT assay; assay type: functional, cell-based; conditions: HCT-8, 48 h; how it was run: as §1
HepG2 [20] = assay: Induction of apoptosis in human HepG2 cells assessed as viable cells at 100 nM after 48 hrs by annexin-V-FITC and propidium iodide staining based flow cytometry (reference value: 93.2%); assay type: functional; conditions: HepG2, 48 h, read-out: Activity
A-375 = assay: Antiproliferative activity against human A375 cells assessed as inhibition of cell proliferation after 48 hrs by MTT assay; assay type: functional, cell-based; conditions: A-375, 48 h; how it was run: as §1
HepG2 [21] = assay: Induction of apoptosis in human HepG2 cells assessed as early apoptotic cells at 50 nM after 24 hrs by annexin-V-FITC and propidium iodide staining based flow cytometry (reference value: 3.63%); assay type: functional; how it was run: as §2
NCI-H358 = assay: Antiproliferative activity against human NCI-H358 cells assessed as inhibition of cell proliferation after 48 hrs by MTT assay; assay type: functional, cell-based; conditions: NCI-H358, 48 h; how it was run: as §1
HepG2 [22] = assay: Induction of cell cycle arrest in human HepG2 cells assessed as accumulation at G2/M phase phase at 100 nM after 24 hrs by propidium iodide staining based flow cytometry (reference value: 11.2%); assay type: functional
HepG2 [23] = assay: Induction of apoptosis in human HepG2 cells assessed as early apoptotic cells at 200 nM after 48 hrs by annexin-V-FITC and propidium iodide staining based flow cytometry (reference value: 3.63%); assay type: functional; how it was run: as §2
[24] = Antiproliferative activity against cisplatin resistant human […] cells assessed as inhibition of cell proliferation after 48 hrs by MTT assay; assay type: functional, cell-based; conditions: A2780cisR; how it was run: as §1
HepG2 [25] = assay: Induction of apoptosis in human HepG2 cells assessed as necrotic cells at 100 nM after 24 hrs by annexin-V-FITC and propidium iodide staining based flow cytometry (reference value: 2.16%); assay type: functional; how it was run: as §2
[26] = Cmax in rat at 9 mg/kg, po; assay type: ADME, organism-based; design: dose 9 mg/kg, route oral; conditions: in vivo
How it was run: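 Rat pharmacokinetics; oral and intravenous dosing, with group sizes of 5, 5 and 4 rats. Parameters derived: systemic clearance, volume of distribution, area under the plasma concentration–time curve, maximum plasma concentration and percent oral bioavailability.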

[27] = Oral bioavailability in rat at 9 mg/kg; assay type: ADME, organism-based; conditions: in vivo
HepG2 [28] = assay: Induction of apoptosis in human HepG2 cells assessed as late apoptotic cells at 100 nM after 48 hrs by annexin-V-FITC and propidium iodide staining based flow cytometry (reference value: 1.03%); assay type: functional; how it was run: as §2
U-251 = assay: Antiproliferative activity against human U251 cells assessed as inhibition of cell proliferation after 48 hrs by MTT assay; assay type: functional, cell-based; conditions: U-251, 48 h; how it was run: as §1

## COc1ccc(/C=C/C(=O)c2ccc(OC)c3c2OC(C)(C)C=C3)cc1N
[1]
  pIC50: 7.72
Rattus norvegicus [2]
  Vdss: 25 L/kg
[3]
  pIC50: 7.74
MCF7
  Ratio IC50: 1.6
HepG2 [4]
  Activity: 5.45%
HepG2 [5]
  Activity: 43.3%
HepG2 [6]
  viability at 0.1 µM: 74.1%
Rattus norvegicus [7]
  CL: 98.3 mL/min/kg
Rattus norvegicus [8]
  CL: 20 mL/min/kg
[9]
  pIC50: 7.70
HepG2 [10]
  viability at 0.2 µM: 41.7%
HepG2 [11]
  Activity: 17.69%
[12]
  pIC50: 7.77
[13]
  pIC50: 7.59
[14]
  pIC50: 8.10
HepG2 [15]
  Activity: 37.6%
HepG2 [16]
  Activity: 34.72%
HepG2 [17]
  Activity: 4.28%
HepG2 [18]
  Activity: 1.95%
[19]
  pIC50: 7.80
HepG2 [20]
  viability at 0.1 µM: 48.8%
A-375
  pIC50: 7.66
HepG2 [21]
  Activity: 2.21%
NCI-H358
  pIC50: 7.92
HepG2 [22]
  Activity: 37.4%
HepG2 [23]
  Activity: 20.14%
[24]
  pIC50: 7.85
HepG2 [25]
  Activity: 3.83%
[26]
  Cmax: 519 ng/mL
[27]
  bioavailability: 28%
HepG2 [28]
  Activity: 29.45%
U-251
  pIC50: 7.62
